Results from PMC10834355 (Cell metabolism, 2023).
Where two headings read alike, the source gives them in different places.

Key:
[1] = target: porcine pancreatic elastase (pPE) (Sus scrofa, UniProt P00772); assay: Absorbance-based protease activity assay, pPE; assay type: biochemical
Method in brief: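 Porcine pancreatic elastase (500 ng) was combined with 15 two-fold dilutions of test compound, starting at 20 μM. Controls were enzyme-free blank wells and enzyme-plus-DMSO wells. After 3 min at 37°C, N-methoxysuccinyl-Ala-Ala-Pro-Val-p-nitroanilide substrate was added. After 2 h at 37°C, absorbance at 405 was read every 15 s for 21 reads (5 min).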

[2] = target: human pancreatic elastase (PE); assay: Absorbance-based protease activity assay, human PE; assay type: biochemical; conditions: read-out: IC50 PE
Method in brief: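 Human pancreatic elastase (500 ng) mixed with 15 two-fold dilutions of test compound starting at 20 μM. Blank (no-enzyme) and DMSO wells serve as controls. Preincubated 3 min at 37°C, then N-methoxysuccinyl-Ala-Ala-Pro-Val-p-nitroanilide added. After 2 h at 37°C, absorbance read at 405 nm, 21 reads over 5 min. IC50 derived from the dilution series.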

[3] = target: T1, human neutrophil elastase (NE) (Homo sapiens, UniProt P08246); assay: Absorbance-based protease activity assay, human NE; assay type: biochemical
T1 sequence (P08246 30-267): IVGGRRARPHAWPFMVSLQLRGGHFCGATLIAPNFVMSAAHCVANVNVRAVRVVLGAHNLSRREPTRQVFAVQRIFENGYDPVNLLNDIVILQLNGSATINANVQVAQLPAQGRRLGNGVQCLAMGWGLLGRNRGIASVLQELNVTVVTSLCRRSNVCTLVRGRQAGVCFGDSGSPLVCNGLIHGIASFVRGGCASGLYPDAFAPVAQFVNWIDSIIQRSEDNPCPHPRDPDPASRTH

human cathepsin G = target: T2, human cathepsin G (Homo sapiens, UniProt P08311); assay: Absorbance-based protease activity assay, human cathepsin G; assay type: biochemical
T2 sequence (P08311 21-255): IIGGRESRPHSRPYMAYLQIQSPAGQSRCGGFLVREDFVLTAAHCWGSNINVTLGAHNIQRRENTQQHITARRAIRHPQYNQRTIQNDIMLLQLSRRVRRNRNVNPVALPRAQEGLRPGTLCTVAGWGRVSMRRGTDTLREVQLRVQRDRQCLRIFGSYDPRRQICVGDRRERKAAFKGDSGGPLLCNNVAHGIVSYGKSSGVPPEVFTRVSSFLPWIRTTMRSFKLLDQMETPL
Method in brief: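 Human cathepsin G (500 ng) combined with 15 two-fold dilutions of test compound from 20 μM; blank and DMSO wells included. After 3 min at 37°C, succinyl-Ala-Ala-Pro-Phe-p-nitroanilide substrate added and absorbance at 405 nm read immediately, 21 reads over 5 min.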

human β-cells = assay: Proliferation; assay type: cell-based; conditions: 24 h, non-diabetic human islets
EndoC-βH1 cells [4] = assay: Static glucose-stimulated insulin secretion assay; assay type: cell-based, human
Method in brief: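 EndoC-βH1 cells kept overnight in 2.8 mM glucose DMEM growth medium with vehicles (PBS, DMSO), PE 500 ng/ml and/or test compound 1.5 μM. Preincubated 1 hr in KRB (NaCl 115, NaHCO3 24, KCl 5, MgCl2 1, CaCl2 1, HEPES 10 mM; 0.2% BSA) at 2.8 mM glucose. Then 1 hr in KRB at 2.8 or 11.1 mM glucose with PE ± test compound. DNA content measured.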

[5] = test system: transplanted human islets; assay type: in vivo, NSG mice; conditions: 4 weeks
Method in brief: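 Male 8–10-week NSG mice received 1000 hand-picked human islet equivalents under the kidney capsule. After engraftment, vehicle (DMSO) or test compound was given by osmotic pump for 28 days. Grafts fixed overnight at 4°C in zinc formalin and cut as 5-μm paraffin serial sections. Sections co-stained for Ki67 or pHH3 with insulin and DAPI; cell death by TUNEL.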

Ins+ cells = assay: β-cell regeneration after metronidazole ablation in Tg; assay type: in vivo, zebrafish (Danio rerio); conditions: added to growth medium 4–6 dpf, vs DMSO
Method in brief: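 Tg(ins:flag-NTR);Tg(tp1:H2BmCherry) zebrafish larvae had β-cells ablated in E3 medium with 10 mM metronidazole, 1% DMSO and 0.2 mM 1-phenyl-2-thiourea from 3 to 4 dpf. From 4 to 6 dpf, larvae were exposed to DMSO or test compound in the medium. Larvae then euthanized, fixed, immunostained with anti-insulin (1:100), imaged and Ins+ cells counted.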

HFD mice = assay: High-fat diet insulin-resistant mice, osmotic pump treatment; assay type: in vivo, C57BL6/J mice
Method in brief: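 Male C57BL6/J mice, obtained at 4 weeks old, kept on low-fat or high-fat diet for 24 weeks. From week 20, weight-matched animals received vehicle (DMSO) or test compound at 30 or 300 μg/kg/day for 28 days by subcutaneous osmotic pump; low-fat mice got vehicle. GTT, ITT and in vivo GSIS at weeks 0 and 4; insulin by ELISA. Pancreas sections used for immunofluorescent β-cell proliferation and mass.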

human islets [6] = assay: Phospho-antibody microarray; assay type: cell-based; conditions: 30 min
Method in brief: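 Human islets cultured overnight in Miami Media #1A at 37°C, 5% CO2. 200 hand-picked islet equivalents collected after 10- or 30-min stimulation and processed for the phospho-antibody array.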

human islets [7] = assay: Western Blotting of phosphoproteins in human islets; assay type: cell-based; conditions: telaprevir 1.5 or 150 μM for 30 min
Method in brief: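 Human islets cultured overnight in Miami Media #1A at 37°C, 5% CO2, then exposed to test compound for 30 min. RIPA lysates with protease and phosphatase inhibitors, protein by BCA, immunoblotted with phospho-specific and total antibodies.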

EndoC-βH1 cells [8] = assay: Phospho-ERK1/2 Western Blotting; assay type: cell-based, human; conditions: PE +/− telaprevir for 30 min
[9] = test system: primary human β-cell cultures; assay: Viability assay in dispersed human islet cells; assay type: cell-based
Method in brief: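 Human islets dispersed with TrypLE for 30 min at 37°C, neutralized with FBS, seeded on ECM/fibronectin and left overnight. Pretreated 24 h with water or FSLLRY-NH2 plus EdU 10 μM, then 24 h with vehicles or compounds plus EdU 10 μM. β-cells labelled with DA-ZP1; EdU Click-iT Alexa 647 and APC Annexin V. ≥4000 live (Zombie NIR-negative) cells counted by flow cytometry.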

EndoC-βH1 cells [10] = assay: Phospho-PAK1 Western Blotting; assay type: cell-based, human
Method in brief: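 EndoC-βH1 cells transfected with scramble oligo or siFAK, or with empty vector or C-terminal 3X FLAG-tagged PTK2 cDNA (lipofectamine). Cells starved overnight in growth medium with 2.8 mM glucose, then stimulated in 2.8 mM glucose plus 0.1% BSA with PBS or PE ± test compound. siFAK cells treated 30 min. RIPA lysates with protease/phosphatase inhibitors, BCA assay, immunoblot for PAK1 S144 and total PAK1.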

EndoC-βH1 cells [11] = assay: Brillouin microscopy of cell stiffness; assay type: cell-based, human; conditions: PE 250 ng/ml, or PE + telaprevir (750 nm), 24 hr
Method in brief: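 After 24 hr incubation, stiffness of 12 cells per condition mapped by confocal Brillouin microscopy: 780 nm single-frequency laser, virtually imaged phase array spectrometer, non-contact longitudinal mechanical read-out.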

EndoC-βH3 cells = assay: Viability assays; assay type: cell-based, human
Method in brief: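 EndoC-βH3 cells exposed to 1 μM tamoxifen for 21 days, then 14 days wash-out. Starved overnight in 2.8 mM glucose medium and stimulated in 2.8 mM glucose with 0.1% BSA. Cells then trypsinized and labelled with EdU 5 μM for 3 h at 37°C, plus Annexin V. Up to 10,000 cells counted by flow cytometry. Caspase-3 activity measured colorimetrically at 405 nm.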

[12] = test system: HCV-infected individuals with diabetes; conditions: ref Davis et al., 2017; Tallón de Lara et al., 2014; cited from earlier work
human β-cell = conditions: ref El Ouaamari et al., 2016; cited from earlier work
[13] = telaprevir HD 300 μg/kg/day, osmotic pumps

porcine pancreatic elastase (pPE), sequence (P00772 27-266): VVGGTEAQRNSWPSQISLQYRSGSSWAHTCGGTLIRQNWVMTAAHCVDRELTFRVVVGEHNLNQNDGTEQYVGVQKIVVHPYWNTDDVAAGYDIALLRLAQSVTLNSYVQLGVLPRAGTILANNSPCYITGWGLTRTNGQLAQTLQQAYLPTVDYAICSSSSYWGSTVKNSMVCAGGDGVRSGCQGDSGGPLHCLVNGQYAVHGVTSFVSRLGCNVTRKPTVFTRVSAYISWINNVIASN

CCC[C@H](NC(=O)[C@@H]1[C@H]2CCC[C@H]2CN1C(=O)[C@@H](NC(=O)[C@@H](NC(=O)c1cnccn1)C1CCCCC1)C(C)(C)C)C(=O)C(=O)NC1CC1 [telaprevir]
IC50 ([1]; read-out: IC50 pPE): 40.2 nM | IC50 [2]: 15.8 nM | IC50 [3]: 3600 nM | concentrations that partially inhibit human NE activity [3]: > 10 µM | inhibition of human cathepsin G (human cathepsin G): virtually no effect | proliferation of other islet cell types, including α-cells and δ-cells (human β-cells): did not significantly stimulate proliferation | β-cell apoptosis (TUNEL) (human β-cells; telaprevir at 100 μg/ml): significantly reducing apoptosis | β-cell proliferation (Ki67 or pHH3), increase compared to control (human β-cells; telaprevir at 100 μg/ml): ~ 3 fold | glucose responsiveness (GSIS) in cells treated with PE (EndoC-βH1 cells [4]; PE 500 ng/ml + telaprevir 1.5 μM): restore glucose responsiveness | β-cell function (GSIS) in the absence of PE (EndoC-βH1 cells [4]; telaprevir 1.5 μM alone): maintained normal function | blood glucose (random-fed or fasting) levels, body weight, glucose sensitivity or human C-peptide levels ([5]; 30 or 300 μg/kg/day, vs vehicle): did not observe differences between groups | Ki67+ β-cells in human grafts [5, 13]: increase | TUNEL+ β-cells in human grafts [5, 13]: decrease | Ins+ cells after β-cell ablation (Ins+ cells): significant increase | insulin sensitivity or GSIS (HFD mice; 4-week time point, vs HFD vehicle): did not affect | glucose tolerance (HFD mice; high dose 300 μg/kg/day, week 4, vs HFD vehicle): improvement in glucose tolerance | random-fed blood glucose levels or body weights (HFD mice; telaprevir 30 or 300 μg/kg/day vs HFD vehicle): did not exhibit differences | area under the curve during GTT (HFD mice; telaprevir HD 300 μg/kg/day): statistically similar to the LFD vehicle group, although not significantly different from vehicle-HFD mice | β-cell mass (HFD mice; telaprevir HD 300 μg/kg/day vs HFD vehicle): significantly higher β-cell mass | 4 h fasting C-peptide and fasting blood glucose (HFD mice; telaprevir HD, after 4-week treatment compared to week 0): lowered | β-cell mass (HFD mice; telaprevir LD 30 μg/kg/day vs HFD vehicle): comparable | β-cell size (HFD mice; telaprevir LD and HD vs HFD vehicle): slightly lower β-cell size | protease-activated receptor (PARs) signaling cascade (human islets [6]): significantly modulated | phosphorylation levels of PAK1, PTK2B and ERK1/2 (human islets [7]): up-regulated | phospho-ERK1/2 levels (EndoC-βH1 cells [8]): significantly increased phospho-ERK1/2 levels | β-cell viability (EdU+/Annexin V+ in DA-ZP1+ cells) ([9]; PE +/− telaprevir for 24 h): significantly improved β-cell survival | phospho-PAK1 levels in scramble cells (EndoC-βH1 cells [10]; 30 min, PE vs PBS, or PE + telaprevir at high dose vs PE alone): significantly increasing phosphorylation of PAK1 | phosphorylated PAK1 in siFAK cells (EndoC-βH1 cells [10]; PE + telaprevir vs PE-treated siFAK samples, 30 min): significantly decreased | phospho-PAK1 levels in EV (empty vector) cells (EndoC-βH1 cells [10]; PE, or PE + telaprevir): restored | Brillouin frequency shift (stiffness) (EndoC-βH1 cells [11]): completely reverse these effects | regeneration levels and survival of siFAK FSLLRY-treated cells (EndoC-βH3 cells; PE + telaprevir): restored | proliferation/apoptosis ratio (β-cell viability) in scramble cells (EndoC-βH3 cells; tamoxifen-treated EndoC-βH3, PE, or PE + telaprevir): boosted β-cell viability levels even higher than control cells | HbA1C levels [12]: reduce | circulating C-peptide [12]: increase

C[C@@H](O)[C@H]1C(=O)N2C(C(=O)O)=C(SC3CN(C4=NCCS4)C3)[C@H](C)[C@H]12 [tebipenem]
IC50 [1]: 107000 nM | IC50 [2]: 3600 nM | IC50 [3]: 33600 nM

CC(C)[C@@H]1C(=O)N(S(C)(=O)=O)[C@@H]2CCN(C(=O)/C=C/CN3CCCCC3)[C@H]21.Cl [GW311616A]
human β-cell proliferation (human β-cell): enhance human β-cell proliferation

CC(C)(C)C(=O)Oc1ccc(S(=O)(=O)Nc2ccccc2C(=O)NCC(=O)O)cc1 [sivelestat]
IC50 [1]: 2000 nM | IC50 [2]: 2300 nM | Ins+ cells after β-cell ablation (Ins+ cells): trend towards an increase | human β-cell proliferation (human β-cell): enhance human β-cell proliferation

FSLLRY-NH2
capacity of telaprevir to counteract the detrimental effects of PE in FSLLRY-NH2 treated cells ([9]; FSLLRY-NH2 pre-incubation, PE + telaprevir 24 h): impaired

B1: SerpinB1: endogenous protease (elastase) inhibitor derived from the liver that promotes human β-cell proliferation (protein, UniProt P30740 1-379, looked up)
Leukocyte elastase inhibitor: MEQLSSANTRFALDLFLALSENNPAGNIFISPFSISSAMAMVFLGTRGNTAAQLSKTFHFNTVEEVHSRFQSLNADINKRGASYILKLANRLYGEKTYNFLPEFLVSTQKTYGADLASVDFQHASEDARKTINQWVKGQTEGKIPELLASGMVDNMTKLVLVNAIYFKGNWKDKFMKEATTNAPFRLNKKDRKTVKMMYQKKKFAYGYIEDLKCRVLELPYQGEELSMVILLPDDIEDESTGLKKIEEQLTLEKLHEWTKPENLDFIEVNVSLPRFKLEESYTLNSDLARLGVQDLFNSSKADLSGMSGARDIFISKIVHKSFVEVNEEGTEAAAATAGIATFCMLMPEENFTADHPFLFFIRHNSSGSILFLGRFSSP
human β-cell proliferation (human β-cell): promotes human β-cell proliferation
